Calls of active or inactive are those of the source. No cut-off for these calls is given here.
What was measured:
Candida albicans [1] = experiment: Antifungal activity against Candida albicans ATCC 10231 at 25 ug/disk after 24 hrs by disk diffusion method; assay type: functional; settings: ATCC 10231, 24 h, read-out: IZ
Procedure, shortened: (§1)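 Disc diffusion: sterile 6 mm paper discs impregnated with compound dissolved in DMSO, placed on the surface of medium inoculated with the microorganism; DMSO-only discs served as controls. Plates were incubated at 37 °C for 24 h. Growth-inhibition zone diameter (mm) was read and averaged over three trials.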

Candida albicans [2] = experiment: Antifungal activity against Candida albicans ATCC 10231 at 200 ug/disk after 24 hrs by disk diffusion method; assay type: functional; settings: for zone of inhibition at 200 µg/disc: ATCC 10231, 24 h, read-out: IZ
Procedure, shortened: (§2)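 Disk diffusion on media seeded with the organism. Sterile paper discs (6 mm) carried test compound dissolved in DMSO at 12.5, 50, 100 or 200 µg/disc. DMSO-only discs served as controls. Plates were incubated 24 h at 37 °C. The read-out is the growth-inhibition zone diameter in mm, averaged over three trials (±1 mm).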

Candida albicans [3] = experiment: Antifungal activity against Candida albicans ATCC 10231 at 100 ug/disk after 24 hrs by disk diffusion method; assay type: functional; settings: for zone of inhibition at 100 µg/disc: ATCC 10231, 24 h, read-out: IZ; procedure, shortened: as §2
Candida albicans [4] = experiment: Antifungal activity against Candida albicans ATCC 10231 at 50 ug/disk after 24 hrs by disk diffusion method; assay type: functional; settings: for zone of inhibition at 50 µg/disc: ATCC 10231, 24 h, read-out: IZ; procedure, shortened: as §2
Staphylococcus aureus [5] = experiment: Antibacterial activity against Staphylococcus aureus ATCC 25923 at 200 ug/disk after 24 hrs by disk diffusion method; assay type: functional; settings: ATCC 25923, 24 h, read-out: IZ; procedure, shortened: as §2
Staphylococcus aureus [6] = experiment: Antibacterial activity against Staphylococcus aureus ATCC 25923 at 100 ug/disk after 24 hrs by disk diffusion method; assay type: functional; settings: ATCC 25923, 24 h, read-out: IZ; procedure, shortened: as §2
Staphylococcus aureus [7] = experiment: Antibacterial activity against Staphylococcus aureus ATCC 25923 at 50 ug/disk after 24 hrs by disk diffusion method; assay type: functional; settings: for zone of inhibition at 50 µg/disc: ATCC 25923, 24 h, read-out: IZ; procedure, shortened: as §2
[8] = tested on: Staphylococcus epidermidis; experiment: Antibacterial activity against Staphylococcus epidermidis ATCC 26069 at 200 ug/disk after 24 hrs by disk diffusion method; assay type: functional; settings: for zone of inhibition at 200 µg/disc: ATCC 26069, 24 h, read-out: IZ; procedure, shortened: as §2
[9] = tested on: Staphylococcus epidermidis; experiment: Antibacterial activity against Staphylococcus epidermidis ATCC 26069 at 100 ug/disk after 24 hrs by disk diffusion method; assay type: functional; settings: for zone of inhibition at 100 µg/disc: ATCC 26069, 24 h, read-out: IZ; procedure, shortened: as §2
[10] = tested on: Staphylococcus epidermidis; experiment: Antibacterial activity against Staphylococcus epidermidis ATCC 26069 at 50 ug/disk after 24 hrs by disk diffusion method; assay type: functional; settings: for zone of inhibition at 50 µg/disc: ATCC 26069, 24 h, read-out: IZ; procedure, shortened: as §2
Escherichia coli [11] = experiment: Antibacterial activity against Escherichia coli ATCC 44752 at 200 ug/disk after 24 hrs by disk diffusion method; assay type: functional, organism-based; procedure, shortened: as §2
Escherichia coli [12] = experiment: Antibacterial activity against Escherichia coli ATCC 44752 at 100 ug/disk after 24 hrs by disk diffusion method; assay type: functional, organism-based; procedure, shortened: as §2
Escherichia coli [13] = experiment: Antibacterial activity against Escherichia coli ATCC 44752 at 50 ug/disk after 24 hrs by disk diffusion method; assay type: functional, organism-based; procedure, shortened: as §2
Candida albicans [14] = experiment: Antifungal activity against Candida albicans ATCC 10231 after 24 hrs by disk diffusion method; assay type: functional, organism-based; procedure, shortened: as §2
Staphylococcus aureus [15] = experiment: Antibacterial activity against Staphylococcus aureus ATCC 25923 after 24 hrs by disk diffusion method; assay type: functional, organism-based; procedure, shortened: as §2
[16] = tested on: Staphylococcus epidermidis; experiment: Antibacterial activity against Staphylococcus epidermidis ATCC 26069 after 24 hrs by disk diffusion method; assay type: functional, organism-based; procedure, shortened: as §2
Candida albicans [17] = experiment: Antifungal activity against Candida albicans ATCC 10231 at <12.5 ug/disk after 24 hrs by disk diffusion method; assay type: functional, organism-based; procedure, shortened: as §2
Staphylococcus aureus [18] = experiment: Antibacterial activity against Staphylococcus aureus ATCC 25923 at <12.5 ug/disk after 24 hrs by disk diffusion method; assay type: functional, organism-based; procedure, shortened: as §2
[19] = tested on: Staphylococcus epidermidis; experiment: Antibacterial activity against Staphylococcus epidermidis ATCC 26069 at <12.5 ug/disk after 24 hrs by disk diffusion method; assay type: functional, organism-based; procedure, shortened: as §2
Staphylococcus aureus [20] = experiment: Antibacterial activity against Staphylococcus aureus ATCC 25923 at 30 ug/disk after 24 hrs by disk diffusion method; assay type: functional; settings: ATCC 25923, 24 h, read-out: IZ; procedure, shortened: as §1
[21] = tested on: Staphylococcus epidermidis; experiment: Antibacterial activity against Staphylococcus epidermidis ATCC 26069 at 30 ug/disk after 24 hrs by disk diffusion method; assay type: functional; settings: ATCC 26069, 24 h, read-out: IZ; procedure, shortened: as §1
Escherichia coli [22] = experiment: Antibacterial activity against Escherichia coli ATCC 44752 at 30 ug/disk after 24 hrs by disk diffusion method; assay type: functional; settings: ATCC 44752, 24 h, read-out: IZ; procedure, shortened: as §1

OC(Cn1cncn1)(Cn1cncn1)c1ccc(F)cc1F [FLUCONAZOLE]
zone of inhibition at 25 µg/disc (Candida albicans [1]): 23 mm

CCOC(=O)C1C(C)=Nc2ccccc2SC1c1ccc(O)cc1 (stereo not drawn)
zone of inhibition at 200 µg/disc (Candida albicans [2]): 30 mm
zone of inhibition at 100 µg/disc (Candida albicans [3]): 24 mm
zone of inhibition at 50 µg/disc (Candida albicans [4]): 14 mm
zone of inhibition at 200 µg/disc (Staphylococcus aureus [5]): 18 mm
zone of inhibition at 100 µg/disc (Staphylococcus aureus [6]): 15 mm
zone of inhibition at 50 µg/disc (Staphylococcus aureus [7]): 7 mm
zone of inhibition at 200 µg/disc [8]: 20 mm
zone of inhibition at 100 µg/disc [9]: 16 mm
zone of inhibition at 50 µg/disc [10]: 10 mm
inhibition zone (IZ) (Escherichia coli [11]): inactive
inhibition zone (IZ) (Escherichia coli [12]): inactive
inhibition zone (IZ) (Escherichia coli [13]): inactive
Activity (Candida albicans [14]): Dose-dependent effect
Activity (Staphylococcus aureus [15]): Dose-dependent effect
Activity [16]: Dose-dependent effect
Activity (Candida albicans [17]): inactive
Activity (Staphylococcus aureus [18]): inactive
Activity [19]: inactive

CN[C@H](CC(C)C)C(=O)N[C@H]1C(=O)N[C@@H](CC(N)=O)C(=O)N[C@H]2C(=O)N[C@H]3C(=O)N[C@H](C(=O)N[C@H](C(=O)O)c4cc(O)cc(O)c4-c4cc3ccc4O)[C@H](O)c3ccc(c(Cl)c3)Oc3cc2cc(c3O[C@@H]2O[C@H](CO)[C@@H](O)[C@H](O)[C@H]2O[C@H]2C[C@](C)(N)[C@H](O)[C@H](C)O2)Oc2ccc(cc2Cl)[C@H]1O [VANCOMYCIN]
zone of inhibition at 30 µg/disc (Staphylococcus aureus [20]): 18 mm
zone of inhibition at 30 µg/disc [21]: 18 mm
zone of inhibition at 30 µg/disc (Escherichia coli [22]): 8 mm

CC(=O)C1=C(C)Nc2ccccc2SC1c1ccc(Cl)cc1 (stereo not drawn)
zone of inhibition at 200 µg/disc (Candida albicans [2]): 24 mm
zone of inhibition at 100 µg/disc (Candida albicans [3]): 21 mm
zone of inhibition at 50 µg/disc (Candida albicans [4]): 18 mm
zone of inhibition at 200 µg/disc (Staphylococcus aureus [5]): 15 mm
zone of inhibition at 100 µg/disc (Staphylococcus aureus [6]): 14 mm
zone of inhibition at 50 µg/disc (Staphylococcus aureus [7]): 12 mm
zone of inhibition at 200 µg/disc [8]: 19 mm
zone of inhibition at 100 µg/disc [9]: 17 mm
zone of inhibition at 50 µg/disc [10]: 17 mm
inhibition zone (IZ) (Escherichia coli [11]): inactive
inhibition zone (IZ) (Escherichia coli [12]): inactive
inhibition zone (IZ) (Escherichia coli [13]): inactive
Activity (Candida albicans [14]): Dose-dependent effect
Activity (Staphylococcus aureus [15]): Dose-dependent effect
Activity [16]: Dose-dependent effect
Activity (Candida albicans [17]): inactive
Activity (Staphylococcus aureus [18]): inactive
Activity [19]: inactive

CC(=O)C1=C(C)Nc2cc(Cl)ccc2SC1c1ccc(Cl)cc1Cl (stereo not drawn)
inhibition zone (IZ) (Candida albicans [2]): inactive
inhibition zone (IZ) (Candida albicans [3]): inactive
inhibition zone (IZ) (Candida albicans [4]): inactive
zone of inhibition at 200 µg/disc (Staphylococcus aureus [5]): 10 mm
zone of inhibition at 100 µg/disc (Staphylococcus aureus [6]): 7 mm
inhibition zone (IZ) (Staphylococcus aureus [7]): inactive
inhibition zone (IZ) [8]: inactive
inhibition zone (IZ) [9]: inactive
inhibition zone (IZ) [10]: inactive
inhibition zone (IZ) (Escherichia coli [11]): inactive
inhibition zone (IZ) (Escherichia coli [12]): inactive
inhibition zone (IZ) (Escherichia coli [13]): inactive

CC(=O)C1=C(C)Nc2cc(Cl)ccc2SC1c1ccc(Br)cc1 (stereo not drawn)
zone of inhibition at 200 µg/disc (Candida albicans [2]): 15 mm
zone of inhibition at 100 µg/disc (Candida albicans [3]): 11 mm
zone of inhibition at 50 µg/disc (Candida albicans [4]): 10 mm
zone of inhibition at 200 µg/disc (Staphylococcus aureus [5]): 11 mm
zone of inhibition at 100 µg/disc (Staphylococcus aureus [6]): 10 mm
zone of inhibition at 50 µg/disc (Staphylococcus aureus [7]): 9 mm
zone of inhibition at 200 µg/disc [8]: 11 mm
zone of inhibition at 100 µg/disc [9]: 10 mm
zone of inhibition at 50 µg/disc [10]: 9 mm
inhibition zone (IZ) (Escherichia coli [11]): inactive
inhibition zone (IZ) (Escherichia coli [12]): inactive
inhibition zone (IZ) (Escherichia coli [13]): inactive

CC(=O)C1=C(C)Nc2ccccc2SC1c1ccccc1 (stereo not drawn)
zone of inhibition at 200 µg/disc (Candida albicans [2]): 10 mm
zone of inhibition at 100 µg/disc (Candida albicans [3]): 7 mm
inhibition zone (IZ) (Candida albicans [4]): inactive
zone of inhibition at 200 µg/disc (Staphylococcus aureus [5]): 11 mm
zone of inhibition at 100 µg/disc (Staphylococcus aureus [6]): 8 mm
zone of inhibition at 50 µg/disc (Staphylococcus aureus [7]): 6.5 mm
zone of inhibition at 200 µg/disc [8]: 10 mm
zone of inhibition at 100 µg/disc [9]: 7 mm
inhibition zone (IZ) [10]: inactive
inhibition zone (IZ) (Escherichia coli [11]): inactive
inhibition zone (IZ) (Escherichia coli [12]): inactive
inhibition zone (IZ) (Escherichia coli [13]): inactive

CC(=O)C1=C(C)Nc2ccccc2SC1c1ccccc1Cl (stereo not drawn)
zone of inhibition at 200 µg/disc (Candida albicans [2]): 15 mm
zone of inhibition at 100 µg/disc (Candida albicans [3]): 15 mm
zone of inhibition at 50 µg/disc (Candida albicans [4]): 12 mm
zone of inhibition at 200 µg/disc (Staphylococcus aureus [5]): 9 mm
zone of inhibition at 100 µg/disc (Staphylococcus aureus [6]): 8 mm
zone of inhibition at 50 µg/disc (Staphylococcus aureus [7]): 8 mm
zone of inhibition at 200 µg/disc [8]: 9 mm
zone of inhibition at 100 µg/disc [9]: 7.5 mm
zone of inhibition at 50 µg/disc [10]: 7.5 mm
inhibition zone (IZ) (Escherichia coli [11]): inactive
inhibition zone (IZ) (Escherichia coli [12]): inactive
inhibition zone (IZ) (Escherichia coli [13]): inactive
